Compound activity from PubChem BioAssay.
Compounds with a hit are over-represented: about 2.5% of the library has one in this group of screens.
Efflux pump inh – inhibitors of Candida antifungal efflux pumps expressed in yeast | S. cerevisiae Candida pump triplex, Nile Red efflux | inhibition, % at 10 µM | actives 0.44% (n = 330,000) | AID 485275;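 active means plate passing quality check with inhibition over a set limit, or well fluorescence over plate mean plus 4 SD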;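 further: Nile Red retained in pooled yeast measured as flow cytometry median fluorescence; higher means more Nile Red kept so more efflux inhibition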
MEKK3 PB1 HTS – MEKK3-MEK5 PB1 interaction, increase or decrease | Q99759 | bead-based flow cytometry, Alexa488-MEK5 binding to MEKK3; actives lie on both sides; 0 = blocked by unlabeled MEK5, 100 = vehicle | binding response (% of control), % at 10 µM | actives 1.4% (n = 290,000);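 active means binding response more than 3 SD above or below the average of its plate-row segment, actives on both sides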;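 further: Alexa488 bead fluorescence after subtracting the streptavidin-only scavenger bead signal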
Target sequence (Q99759 whole entry, looked up): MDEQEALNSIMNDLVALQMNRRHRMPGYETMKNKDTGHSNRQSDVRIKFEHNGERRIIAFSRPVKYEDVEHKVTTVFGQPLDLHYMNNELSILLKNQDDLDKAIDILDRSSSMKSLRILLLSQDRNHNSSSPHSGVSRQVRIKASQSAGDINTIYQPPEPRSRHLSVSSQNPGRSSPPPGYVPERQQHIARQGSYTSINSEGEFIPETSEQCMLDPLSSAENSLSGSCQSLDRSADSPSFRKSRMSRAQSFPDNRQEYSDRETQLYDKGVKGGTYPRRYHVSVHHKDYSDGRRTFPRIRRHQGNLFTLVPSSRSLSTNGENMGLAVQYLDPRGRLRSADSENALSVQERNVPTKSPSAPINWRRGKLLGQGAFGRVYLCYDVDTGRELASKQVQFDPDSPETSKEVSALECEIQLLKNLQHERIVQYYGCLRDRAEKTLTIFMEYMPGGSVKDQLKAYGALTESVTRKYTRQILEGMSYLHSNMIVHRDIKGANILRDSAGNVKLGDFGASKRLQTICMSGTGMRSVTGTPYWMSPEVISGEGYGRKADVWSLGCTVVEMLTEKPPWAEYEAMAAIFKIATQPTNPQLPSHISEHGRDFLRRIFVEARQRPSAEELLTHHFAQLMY
ABCG2 inh – human ABCG2 inhibition, ABCB1 as counter-screen; Q9UNQ0; IgMXP3 cells, JC-1 efflux, flow cytometry; inhibition, % at 6.6 µM; actives 0.1% (n = 190,000);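 active means inhibition above 80%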
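Times: 10 min at 25 °C | Test system: Two drug-resistant human cell lines, ABCG2 and ABCB1 | Quantity: 3 million cells/mL final, two lines in 1:1 ratio | Signal: Flow cytometry, 530 nm JC-1 signal | Dosing: Compound at 6.6 µM | Controls: Nicardipine and DMSO wells | Reagent: JC-1 as fluorescent efflux pump substrate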
MEKK2 mut-MEK5 – signal of MEK5 binding to mutant human MEKK2 PB1 domain. bead flow cytometry, Alexa488-MEK5 binding to MEKK2 mutant. percent response, % at 10 µM. actives 0.35% (n = 290,000); in the data active means percent response above about 24%, passing the limit was not always enough
ABCB1 block – blocks JC-1 efflux by human ABCB1 transporter; P08183; CCRF-Adr cells, flow cytometry; inhibition, % at 6.6 µM; actives 0.067% (n = 190,000); AID 1326; in the data active means inhibition above about 40%;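 further: higher value means more JC-1 retained so stronger ABCB1 efflux block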
MEKK2 WT-MEK5 – raises or lowers MEK5 binding to wildtype human MEKK2 PB1 domain. Q9Y2U5. bead flow cytometry, Alexa488-MEK5 binding to MEKK2 WT; actives lie on both sides. binding response (% of control), % at 10 µM. actives 1.1% (n = 290,000). AID 1531; in the data active means binding response below about 67% or above about 130%
MEKK2wt confirm – raises or lowers MEK5 binding to wildtype human MEKK2, retest; shares compounds with MEKK3 PB1 HTS; bead flow cytometry, Alexa488-MEK5 binding to MEKK2 WT; actives lie on both sides; binding response (% of control), % at 10 µM; actives 2.4% (n = 5,900); AID 1892; in the data active means binding response below about 16% or above about 210%; inactive means in between
MEKK2mut confirm – signal of MEK5 binding to mutant human MEKK2, retest. shares compounds with MEKK3 PB1 HTS. bead flow cytometry, Alexa488-MEK5 binding to MEKK2 mutant. percent response, % at 10 µM. actives 2% (n = 5,900). AID 1893; in the data active means percent response mostly above about 71%, no sharp cut-off; inactive means mostly below about 38%;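 further: higher means compound restores mutant binding toward wildtype level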
MEKK3-MEK5 inh – MEKK3-MEK5 PB1 inhibition, single concentration confirmation | bead flow cytometry, Alexa488-MEK5 binding to MEKK3; hits give low values | actives 1.8% (n = 5,900) | binding response (% of control), % at 10 µM | shares compounds with MEKK3 PB1 HTS | AID 1894;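 active means binding response below 72% of control, or above a set upper limit, though filed actives all read lower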
Of the large screens only hits and unclear results are named; the others gave an inactive call (follow-up assays come after a bar, where shown); [ ] = another dose, or the depositor's remark.

COc1ccc(/C=C(\NC(=O)c2ccc([N+](=O)[O-])cc2)C(=O)NCCCN2CCOCC2)cc1	none (no result: ABCG2 inh, ABCB1 block)
CCN1CCCC1CNC(=O)c1ccc2c(c1)N(Cc1ccccc1F)C(=O)c1ccccc1S2(=O)=O (stereo not drawn)	none (no result: ABCG2 inh, ABCB1 block)
O=C(O)CC1NCCc2ccccc21 (stereo not drawn)	none (no result: ABCG2 inh, ABCB1 block)
CC(C)N1C/C(=C/c2cccnc2)C(=O)/C(=C/c2cccnc2)C1	none (no result: Efflux pump inh)
O=C(Nc1cccc(C(F)(F)F)c1)N1CCC(c2nc(-c3ccc(F)cc3)no2)CC1	MEKK2 WT-MEK5 173 | MEKK2wt confirm inactive | MEKK2mut confirm inactive | MEKK3-MEK5 inh inactive
COC(=O)c1nn2c(C(F)(F)F)cc(-c3ccc(Br)o3)nc2c1Br	none (no result: ABCG2 inh, ABCB1 block)
NC(N)=N/N=C/c1ccc(OS(=O)(=O)c2ccccc2)cc1	MEKK2 WT-MEK5 146 | MEKK2wt confirm inactive | MEKK2mut confirm inactive | MEKK3-MEK5 inh inactive
CCc1ccc(Nc2n[n+](-c3ccccc3)c(-c3cc(OC)c(OC)cc3Br)s2)cc1	MEKK2 mut-MEK5 77, MEKK2 WT-MEK5 194 (no result: ABCG2 inh, ABCB1 block) | MEKK2wt confirm 225 | MEKK2mut confirm 75 | MEKK3-MEK5 inh inactive
C#CCOCCOCCOCCNc1nc(N2CCN(C(=O)[C@H](Cc3cc4ccccc4[nH]3)n3cc([C@@H](N)CC(C)C)nn3)CC2)nc(N2CCN(C(=O)[C@H](Cc3cc4ccccc4[nH]3)n3cc([C@@H](N)CC(C)C)nn3)CC2)n1	MEKK2 mut-MEK5 112, MEKK2 WT-MEK5 258 | MEKK2wt confirm 289 | MEKK2mut confirm 132 | MEKK3-MEK5 inh inactive
CCOc1ccc(C2C(C(=O)Nc3ccccc3)=C(C)N=c3s/c(=C/c4cccc(OCC(=O)O)c4)c(=O)n32)cc1 (stereo not drawn)	none
O=C(NCCN1CCCC1)c1ccc2c(c1)N(Cc1cccc(Cl)c1)C(=O)c1ccccc1S2(=O)=O	none (no result: ABCG2 inh, ABCB1 block)
O=S(=O)(c1ccc(N2CCC(c3ccc(Cl)cc3)=N2)cc1)N(CCO)CCO	none
COc1ccc(OC)c(S(=O)(=O)N2CCCC(C(=O)N3CCCCCC3)C2)c1 (stereo not drawn)	none (no result: ABCG2 inh, ABCB1 block)
CC1C(c2ccccc2)N(C)CCC12NC(=O)NC2=O (stereo not drawn)	MEKK3 PB1 HTS 4.0[inhibitor], MEKK2 WT-MEK5 6.0[inhibitor] | MEKK2wt confirm inactive | MEKK2mut confirm inactive | MEKK3-MEK5 inh inactive
C=CCN1C(=O)/C(=C2/Sc3ccccc3N2CC)SC1=S	none (no result: ABCG2 inh, ABCB1 block)
CC1=C(C(=O)OC2CCCC2)C(c2coc3ccccc3c2=O)C2=C(CCCC2=O)N1 (stereo not drawn)	MEKK3 PB1 HTS 133 | MEKK2wt confirm inactive | MEKK2mut confirm inactive | MEKK3-MEK5 inh inactive
CCN(CCNC(=O)c1ccc(C#N)cc1)c1cccc(C)c1	none (no result: ABCG2 inh, ABCB1 block)
Cc1c(C)[n+](=O)c(-c2ccc(Br)cc2)c(C)n1[O-]	MEKK3 PB1 HTS 50.0[inhibitor], MEKK2 WT-MEK5 47.0[inhibitor] (no result: ABCG2 inh, ABCB1 block) | MEKK2wt confirm inactive | MEKK2mut confirm inactive | MEKK3-MEK5 inh inactive
CCCn1c(=O)c2ccccc2n2c(SCc3nc4ccccc4s3)nnc12	MEKK3 PB1 HTS 1.0[inhibitor], MEKK2 WT-MEK5 -2.0[inhibitor] | MEKK2wt confirm inactive | MEKK2mut confirm inactive | MEKK3-MEK5 inh inactive
CCn1c(SCC(=O)N2CCCC2)nc2ccccc2c1=O	MEKK3 PB1 HTS 74[inhibitor], MEKK2 WT-MEK5 52[inhibitor] | MEKK2wt confirm inactive | MEKK2mut confirm inactive | MEKK3-MEK5 inh inactive
O=C(C[n+]1ccc(Cc2ccccc2)cc1)Nc1ccccc1	MEKK2 mut-MEK5 64.0 | MEKK2wt confirm inactive | MEKK2mut confirm inactive | MEKK3-MEK5 inh inactive
N#C/C(=C\c1ccc(OCc2cccc(C(=O)O)c2)cc1)C(=O)NCc1ccco1	none (no result: ABCG2 inh, ABCB1 block)
COc1cccc(C(=O)NC(=S)Nc2ccc(Cl)cc2C(=O)O)c1	MEKK3 PB1 HTS 131.0 (no result: ABCG2 inh, ABCB1 block) | MEKK2wt confirm inactive | MEKK2mut confirm inactive | MEKK3-MEK5 inh inactive
COc1ccc(CN2CCN(C)CC2)cc1OCc1ccccc1	MEKK3 PB1 HTS 69.0[inhibitor] | MEKK2wt confirm inactive | MEKK2mut confirm inactive | MEKK3-MEK5 inh inactive
CN1CCN(CC(=O)Nc2cccc(S(=O)(=O)N(C)c3ccccc3)c2)CC1	none (no result: MEKK3 PB1 HTS, ABCG2 inh, MEKK2 mut-MEK5, ABCB1 block, MEKK2 WT-MEK5)
O=C(N/N=C\c1ccc(-c2ccc([N+](=O)[O-])cc2)o1)c1ccc2c(c1)OCO2	MEKK3 PB1 HTS 142 | MEKK2wt confirm inactive | MEKK2mut confirm inactive | MEKK3-MEK5 inh inactive
CCCOc1cccc(C(=O)NC(=S)Nc2cccc(C(F)(F)F)c2)c1	MEKK3 PB1 HTS inconclusive, MEKK2 WT-MEK5 inconclusive
CCCCCCOc1ccc(N2C(=O)CC(NCCc3ccc(S(N)(=O)=O)cc3)C2=O)cc1 (stereo not drawn)	none
O=C(NC(=S)NCC1CCCO1)c1ccc(Cl)cc1Cl (stereo not drawn)	MEKK3 PB1 HTS 143 | MEKK2wt confirm inactive | MEKK2mut confirm inactive | MEKK3-MEK5 inh inactive
Cc1ccc(C2(c3ccccc3)NC(=O)N(CC(=O)NCc3ccccc3)C2=O)cc1C (stereo not drawn)	none (no result: MEKK3 PB1 HTS, ABCG2 inh, MEKK2 mut-MEK5, ABCB1 block, MEKK2 WT-MEK5)
O=C(NCC1CCCO1)C1CCCN1C(=O)NC1CCCCC1 (stereo not drawn)	none
O=C(N/N=C/c1cccc([N+](=O)[O-])c1)c1cc2ccccc2o1	MEKK3 PB1 HTS 69[inhibitor] | MEKK2wt confirm inactive | MEKK2mut confirm inactive | MEKK3-MEK5 inh inactive
Cc1c(Cl)c([N+](=O)[O-])nn1CCCC(=O)N(Cc1ccccc1)Cc1ccccc1	MEKK3 PB1 HTS 141 | MEKK2wt confirm inactive | MEKK2mut confirm inactive | MEKK3-MEK5 inh inactive
CCOc1ccc(S(=O)(=O)N(C)c2ccc(OCC(=O)N3c4ccc(C)cc4C4CN(C)CCC43)cc2)cc1 (stereo not drawn)	MEKK2 WT-MEK5 140 | MEKK2wt confirm inactive | MEKK2mut confirm inactive | MEKK3-MEK5 inh inactive
